Legend:
[1] = cited from earlier work
Aβ(1-42) amyloid fibrils = Aβ(1-42) amyloid fibrils (Homo sapiens, UniProt P05067); test: Competition binding against [3H]PIB on Aβ; settings: [3H]PIB 3 nM, Aβ(1-42) fibrils
[2] = molecular target: synthetic Aβ(1-40) amyloid fibrils (Homo sapiens, UniProt P05067); test: Competition binding against [3H]PIB on Aβ; settings: [3H]PIB 3 nM, Aβ(1-40) fibrils
amyloid-β plaques = test: In vitro autoradiography on human AD brain sections; format: binding; settings: white matter
Method in brief: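 Cryo-cut 10 μm post-mortem AD cortical sections preincubated in 50 mM Tris (pH 7.4) at room temperature, then 30 min with 3 nM [3H]ligand in Tris buffer. Optical densities (digital light units/mm²) read in grey and white matter ROIs. Subcortical white matter signal taken as nonspecific binding. Signal-to-noise = (grey − white)/white.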

[3] = Brain time-activity curves in human PET; format: in vivo; settings: after intravenous injection
Method in brief: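 [11C]radioligand in sterile disodium phosphate-buffered saline (pH 7.4), filtered, given as an IV bolus to control subjects and mild–moderate AD patients. Dose for the AZD2995 radioligand was 410 ± 18 MBq (620 ± 486 GBq/μmol). List-mode PET ran 93 min (38 frames), with PSF-modelled iterative reconstruction. Brain radioactivity was expressed as percent injected activity over time.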

amyloid-β = amyloid-β (Homo sapiens, UniProt P05067); test: Human PET, DVR by reference Logan with cerebellum as reference; format: in vivo; settings: for DVR (mean ± SD), anterior cingulate cortex / DVR (mean ± SD), grey matter / DVR (mean ± SD), hippocampus / DVR (mean ± SD), lateral temporal cortex / DVR (mean ± SD), parietal cortex / DVR (mean ± SD), posterior cingulate cortex / DVR (mean ± SD), prefrontal cortex / DVR (mean ± SD), white matter: refLogan
Method in brief: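 IV bolus [11C]radioligands in controls and AD patients; ROIs manually drawn on 1.5-T T1 MRI, cortical ROIs restricted to segmented grey matter. Reference Logan used cerebellar cortex (white matter and vermis excluded) as reference. Six linear-phase frames: 13–45 min for AZD2995, 30–60 min for AZD2184. DVR = target/cerebellum V T. Groups compared by Mann–Whitney U (p < 0.05) and pooled-SD effect size.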

[4] = test system: amyloid-β plaques and neurofibrillary tangles; settings: AD patients; cited from earlier work
[5] = read-out: IC50, inhibition of [3H]PIB binding
[6] = AD patients vs control subjects, DVR

amyloid-β, sequence (P05067 672-711 limits assumed): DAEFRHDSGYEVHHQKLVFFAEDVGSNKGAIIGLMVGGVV
Aβ(1-42) amyloid fibrils, sequence (P05067 672-713): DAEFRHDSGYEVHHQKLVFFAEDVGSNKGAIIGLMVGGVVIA
synthetic Aβ(1-40) amyloid fibrils, sequence (P05067 672-711): as the sequence (P05067 672-711 limits assumed) above

CNc1ccc(-c2nc3ccc(O)cc3s2)cn1 [AZD2184]
logD [1]: 1.8

CNc1ccc(-c2nc3ccc(O)cc3o2)cn1 [AZD2995]
pIC50, inhibition of [3H]PIB binding (Aβ(1-42) amyloid fibrils): 6.69 ± 0.05
IC50 (Aβ(1-42) amyloid fibrils; [5]): 204 nM
pIC50, inhibition of [3H]PIB binding [2]: 6.77 ± 0.02
IC50 [2, 5]: 170 nM
logD [1]: 1.3

[3H]C([3H])([3H])Nc1ccc(-c2nc3ccc(O)cc3s2)cc1 [[^3H]PIB]
nonspecific binding and background, rank order (amyloid-β plaques): highest

[11CH3]Nc1ccc(-c2nc3ccc(O)cc3s2)cn1 [[^11C]AZD2184]
time to peak of total radioactivity in brain [3]: at the same time
radioactivity in the brain at peak ([3]; % of injected radioactivity): 3.0–3.5%
Effect size, anterior cingulate cortex (amyloid-β; [6]): 8.52
Effect size, grey matter (amyloid-β; [6]): 4.89
Effect size, hippocampus (amyloid-β; [6]): 1.73
Effect size, lateral temporal cortex (amyloid-β; [6]): 5.00
Effect size, parietal cortex (amyloid-β; [6]): 5.26
Effect size, posterior cingulate cortex (amyloid-β; [6]): 6.34
Effect size, prefrontal cortex (amyloid-β; [6]): 5.82
Effect size, white matter (amyloid-β; [6]): 2.67
DVR (mean ± SD), anterior cingulate cortex (amyloid-β; AD patients): 1.97 ± 0.15
DVR (mean ± SD), grey matter (amyloid-β; AD patients): 1.72 ± 0.17
DVR (mean ± SD), hippocampus (amyloid-β; AD patients): 1.11 ± 0.10
DVR (mean ± SD), lateral temporal cortex (amyloid-β; AD patients): 1.94 ± 0.22
DVR (mean ± SD), parietal cortex (amyloid-β; AD patients): 2.07 ± 0.25
DVR (mean ± SD), posterior cingulate cortex (amyloid-β; AD patients): 2.10 ± 0.18
DVR (mean ± SD), prefrontal cortex (amyloid-β; AD patients): 2.13 ± 0.23
DVR (mean ± SD), white matter (amyloid-β; AD patients): 1.25 ± 0.05
DVR (mean ± SD), anterior cingulate cortex (amyloid-β; control subjects): 0.92 ± 0.02
DVR (mean ± SD), grey matter (amyloid-β; control subjects): 1.05 ± 0.05
DVR (mean ± SD), hippocampus (amyloid-β; control subjects): 0.95 ± 0.08
DVR (mean ± SD), lateral temporal cortex (amyloid-β; control subjects): 1.03 ± 0.05
DVR (mean ± SD), parietal cortex (amyloid-β; control subjects): 1.04 ± 0.04
DVR (mean ± SD), posterior cingulate cortex (amyloid-β; control subjects): 1.17 ± 0.02
DVR (mean ± SD), prefrontal cortex (amyloid-β; control subjects): 1.04 ± 0.04
DVR (mean ± SD), white matter (amyloid-β; control subjects): 1.08 ± 0.13

CC(=C(C#N)C#N)c1ccc2cc(N(C)CC[18F])ccc2c1 [[^18F]FDDNP]
specific binding signal compared to other amyloid radioligands [4]: ninefold lower
